In ChEMBL document CHEMBL4152217, “Quinonoid compounds via reactions of lawsone and 2-aminonaphthoquinone with α-bromonitroalkenes and nitroallylic acetates: Structural diversity by C-ring modification and cytotoxic evaluation against cancer cells” (Eur J Med Chem, 2018):

Assays:
[1] = tested on: HCT-116; assay: Cytotoxicity against human HCT116 cells assessed as reduction in cell viability after 72 hrs by MTT assay; format: functional, cell-based; settings: HCT-116, 72 h
Summary of the method: (§1)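 MTT viability assay. Cancer lines grown in RPMI 1640 and L929 fibroblasts in DMEM, each with 10% FBS, 2 mM glutamine, penicillin/streptomycin, 37 °C, 5% CO2. PBMC were taken from healthy donors by density-gradient centrifugation, kept in RPMI with 20% FBS and stimulated with 2% phytohemagglutinin. Cells were exposed 72 h (0.01–27.32 µM). MTT 0.5 mg/mL for 3 h, absorbance read at 550 nm. IC50 with 95% CI from nonlinear regression; triplicate, ≥3 independent experiments.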

[2] = tested on: HL-60; assay: Cytotoxicity against human HL60 cells assessed as reduction in cell viability after 72 hrs by MTT assay; format: functional, cell-based; settings: HL-60, 72 h; summary of the method: as §1
[3] = tested on: PBMC; assay: Cytotoxicity against human PBMC cells assessed as reduction in cell viability after 72 hrs by MTT assay
[4] = tested on: L929; assay: Cytotoxicity against mouse L929 cells assessed as reduction in cell viability after 72 hrs by MTT assay; format: cell-based; settings: L929, 72 h; summary of the method: as §1
[5] = tested on: NCI-H460; assay: Cytotoxicity against human NCI-H460 cells assessed as reduction in cell viability after 72 hrs by MTT assay; settings: NCI-H460, 72 h
[6] = tested on: SF-295; assay: Cytotoxicity against human SF295 cells assessed as reduction in cell viability after 72 hrs by MTT assay; settings: SF-295, 72 h
[7] = tested on: PC-3; assay: Cytotoxicity against human PC3 cells assessed as reduction in cell viability after 72 hrs by MTT assay; format: functional, cell-based; settings: PC-3, 72 h; summary of the method: as §1
[8] = tested on: MX1; assay: Cytotoxicity against human MX1 cells assessed as reduction in cell viability after 72 hrs by MTT assay; settings: MX1, 72 h
[9] = tested on: OVCAR-8; assay: Cytotoxicity against human OVCAR8 cells assessed as reduction in cell viability after 72 hrs by MTT assay; settings: OVCAR-8, 72 h
[10] = tested on: Jurkat; assay: Cytotoxicity against human Jurkat cell viability after 72 hrs by MTT assay

SMILES	IC50 [1] [µM]	IC50 [2] [µM]	IC50 [3] [µM]	IC50 [4] [µM]	IC50 [5] [µM]	IC50 [6] [µM]	IC50 [7] [µM]	IC50 [8] [µM]	IC50 [9] [µM]	IC50 [10] [µM]
CCOC(=O)Cc1c(-c2ccccc2)c2c(n1-c1ccc(C)cc1)C(=O)c1ccccc1C2=O	> 11.1	> 11.1	> 11.1	> 11.1	> 11.1	> 11.1	> 11.1			
CCOC(=O)Cc1c(-c2ccc(OC)c(OC)c2)c2c(n1-c1ccc(Cl)cc1)C(=O)c1ccccc1C2=O	> 9.45	> 9.45	> 9.45	> 9.45	> 9.45	> 9.45	> 9.45			
CCOC(=O)Cc1oc2c(c1-c1ccc(OC)c(OC)c1)C(=O)c1ccccc1C2=O	6.16	3.97	> 11.9	8.47	7.53	> 11.9	> 11.9			
Cc1ccc(-c2cn(-c3ccc(Br)cc3)c3c2C(=O)c2ccccc2C3=O)cc1	> 12.1	> 12.1	> 12.1	> 12.1	> 12.1	> 12.1	> 12.1			
CCOC(=O)Cc1c(-c2cc(OC)c(OC)c(OC)c2)c2c(n1-c1cccc(Br)c1)C(=O)c1ccccc1C2=O	> 8.29	> 8.29	> 8.29	> 8.29	> 8.29	> 8.29	> 8.29			
Cc1ccc(-c2cn(-c3ccc(C)cc3)c3c2C(=O)c2ccccc2C3=O)cc1	> 11.3	> 11.3	> 11.3	> 11.3	> 11.3	> 11.3	> 11.3			
CCOC(=O)Cc1oc2c(c1-c1cc(OC)c(OC)c(OC)c1)C(=O)c1ccccc1C2=O	> 11.1	4.01	> 11.1	> 11.1	> 11.1	10.3	8.61			
COc1ccc(-c2coc3c2C(=O)c2ccccc2C3=O)cc1	5.78	4.31	> 16.4	> 16.4	6.34	4.99	4.96	5.59	6.01	3.81
CCOC(=O)Cc1c(-c2ccco2)c2c(n1-c1ccccc1)C(=O)c1ccccc1C2=O	> 11.8	> 11.8	> 11.8	> 11.8	> 11.8	> 11.8	> 11.8			
O=C1c2ccccc2C(=O)c2c(-c3ccc(F)cc3)coc21	6.02	3.28	> 17.1	13.6	4.34	6.33	3.97	5.2	5.43	3.45
CCOC(=O)Cc1oc2c(c1-c1ccco1)C(=O)c1ccccc1C2=O	> 14.3	> 14.3	> 14.3	> 14.3	> 14.3	> 14.3	> 14.3			
CCOC(=O)Cc1oc2c(c1/C=C/c1ccccc1)C(=O)c1ccccc1C2=O	> 13	10.7	> 13	> 13	> 13	> 13	> 13			
COc1ccc(-n2cc(-c3ccccc3)c3c2C(=O)c2ccccc2C3=O)cc1	> 13.2	> 13.2	> 13.2	> 13.2	> 13.2	> 13.2	> 13.2			
CCOC(=O)Cc1oc2c(c1-c1ccc(C)cc1)C(=O)c1ccccc1C2=O	> 13.4	> 13.4	> 13.4	> 13.4	> 13.4	> 13.4	> 13.4			
O=C1c2ccccc2C(=O)c2c(-c3ccccc3[N+](=O)[O-])coc21	1.28	1.66	> 15.7	> 15.7	2.53	2.94	1.59	2.85	2.25	1.47
COc1ccc(-n2cc(-c3ccco3)c3c2C(=O)c2ccccc2C3=O)cc1	> 13.5	> 13.5	> 13.5	> 13.5	> 13.5	> 13.5	> 13.5			
CCOC(=O)Cc1oc2c(c1-c1cccs1)C(=O)c1ccccc1C2=O	13.7	5.91	> 27.3	> 27.3	9.09	> 27.3	> 27.3			
CCOC(=O)Cc1c(-c2ccc(OC)c(OC)c2)c2c(n1-c1cccc(Br)c1)C(=O)c1ccccc1C2=O	> 8.72	> 8.72	> 8.72	> 8.72	> 8.72	> 8.72	> 8.72			

SMILES	IC50 [1] [µM]	IC50 [2] [µM]	IC50 [3] [µM]	IC50 [4] [µM]	IC50 [5] [µM]	IC50 [6] [µM]	IC50 [7] [µM]	IC50 [8] [µM]	IC50 [9] [µM]	IC50 [10] [µM]
COc1ccc(-c2cn(-c3ccccc3)c3c2C(=O)c2ccccc2C3=O)cc1	> 13	> 13	> 13	> 13	> 13	> 13	> 13			
COc1ccc(-c2cn(-c3ccc(OC)cc3)c3c2C(=O)c2ccccc2C3=O)cc1	> 12.2	> 12.2	> 12.2	> 12.2	> 12.2	> 12.2	> 12.2			
CCOC(=O)Cc1c(-c2cccs2)c2c(n1-c1ccccc1)C(=O)c1ccccc1C2=O	> 11.3	2.63	> 11.3	> 11.3	> 11.3	> 11.3	> 11.3			
COc1ccc(-c2cn(-c3ccc(Cl)cc3)c3c2C(=O)c2ccccc2C3=O)cc1	> 12.6	> 12.6	> 12.6	> 12.6	> 12.6	> 12.6	> 12.6			
CCCCn1cc(-c2ccc(Cl)cc2)c2c1C(=O)c1ccccc1C2=O	> 13.8	> 13.8		> 13.8			> 13.8			
Cc1ccc(-c2cn(-c3cccc(Br)c3)c3c2C(=O)c2ccccc2C3=O)cc1	> 13.2	> 13.2	> 13.2	> 13.2	> 13.2	> 13.2	> 13.2			
CCOC(=O)Cc1c(-c2ccc(C)cc2)c2c(n1-c1ccc(OC)cc1)C(=O)c1ccccc1C2=O	> 10.4	3.36	> 10.4	> 10.4	> 10.4	> 10.4	> 10.4			
COc1ccc(-c2cn(-c3ccc(F)cc3)c3c2C(=O)c2ccccc2C3=O)cc1	> 13.2	> 13.2	> 13.2	> 13.2	> 13.2	> 13.2	> 13.2			
CCOC(=O)Cc1c(-c2ccc(OC)c(OC)c2)c2c(n1-c1ccc(Br)cc1)C(=O)c1ccccc1C2=O	> 17.4	> 17.4	> 17.4	> 17.4	> 17.4	6.45	> 17.4			
CCOC(=O)Cc1c(-c2ccc(C)cc2)c2c(n1-c1ccc(C)cc1)C(=O)c1ccccc1C2=O	> 10.8	> 10.8	> 10.8	> 10.8	> 10.8	> 10.8	> 10.8			
CCOC(=O)Cc1oc2c(c1-c1ccccc1)C(=O)c1ccccc1C2=O	12.5	8.38	> 13.9	> 13.9	8.86	> 13.9	> 13.9			
CCOC(=O)Cc1oc2c(c1-c1ccc(Cl)cc1)C(=O)c1ccccc1C2=O	> 12.7	10.2	> 12.7	> 12.7	> 12.7	> 12.7	> 12.7			
COc1ccc(-n2cc(-c3ccc(C)cc3)c3c2C(=O)c2ccccc2C3=O)cc1	> 12.7	> 12.7	> 12.7	> 12.7	> 12.7	> 12.7	> 12.7			
CCOC(=O)Cc1oc2c(c1-c1ccc(OC)cc1)C(=O)c1ccccc1C2=O	> 12.8	> 12.8	> 12.8	> 12.8	> 12.8	> 12.8	> 12.8			
CCOC(=O)Cc1oc2c(c1-c1cccc3ccccc13)C(=O)c1ccccc1C2=O	> 12.2	6.69	> 12.2	> 12.2	> 12.2	> 12.2	> 12.2			
COc1ccc(-n2cc(-c3ccc(F)cc3)c3c2C(=O)c2ccccc2C3=O)cc1	> 12.6	> 12.6	> 12.6	> 12.6	> 12.6	> 12.6	> 12.6			
CCOC(=O)Cc1c(-c2ccc(Cl)cc2)c2c(n1-c1ccc(OC)cc1)C(=O)c1ccccc1C2=O	> 10	> 10	> 10	> 10	> 10	> 10	> 10			
